Assay results reported in ChEMBL document CHEMBL4765265, “4-Substituted picolinohydrazonamides as a new class of potential antitubercular agents” (Eur J Med Chem, 2020).
Values after ≈ are worked out from the molar mass of the structure shown.

Experiments:
[1] = test system: Mycobacterium tuberculosis; experiment: Antimycobacterial activity against Mycobacterium tuberculosis H37Rv; type: functional
Outline: (§1)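 Classical test-tube successive twofold dilution in Youmans' modification of Proskauer and Beck liquid medium with 10% bovine serum. Inoculum from 14-day-old cultures. Compounds dissolved in ethylene glycol (stock 10 mg/mL), tested at […]. Incubation at 37 °C. MIC is the lowest concentration inhibiting growth relative to a compound-free tube. Isoniazid, pyrazinamide and rifampicin served as references.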

[2] = test system: Mycobacterium tuberculosis; experiment: Antimycobacterial activity against patient derived Mycobacterium tuberculosis Spec. 210; type: functional; outline: as §1
[3] = test system: Candida parapsilosis; experiment: Antifungal activity against Candida parapsilosis ATCC 22019 assessed as reduction in fungal growth incubated for 48 hrs by broth microdilution assay; type: functional; conditions: Lodderomyces parapsilosis
Outline: (§2)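 Yeasts were tested by twofold broth microdilution in Mueller-Hinton broth with 2% glucose at final concentrations of 0.98–1000 µg/mL. Inoculum was prepared from 0.5 McFarland suspensions in 0.85% NaCl, giving a final 5 × 10⁴ CFU/mL. Incubation was 48 h at 30 °C. MIC was the lowest concentration visually showing complete growth inhibition. Controls: 10% DMSO (final), growth and sterility. Triplicate.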

[4] = test system: Staphylococcus aureus; experiment: Antibacterial activity against Staphylococcus aureus ATCC 25923 assessed as reduction in bacterial growth incubated for 24 hrs by broth microdilution assay; type: functional
Outline: (§3)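 Twofold serial broth microdilution in Mueller-Hinton broth, supplemented with 5% lysed sheep blood for fastidious species. […]. Inoculum was set to 0.5 McFarland in 0.85% NaCl, giving a final 1.5 × 10⁶ CFU/mL. Plates were incubated 24 h at 35 °C. MIC was read visually as the lowest concentration with complete growth inhibition. Controls: 10% DMSO (final), growth and sterility. Triplicate.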

[5] = test system: Streptococcus pyogenes; experiment: Antibacterial activity against Streptococcus pyogenes ATCC 19615 assessed as reduction in bacterial growth incubated for 24 hrs by broth microdilution assay; type: functional; outline: as §3
[6] = test system: Staphylococcus aureus; experiment: Antibacterial activity against Staphylococcus aureus ATCC 43300 assessed as reduction in bacterial growth incubated for 24 hrs by broth microdilution assay; type: functional; outline: as §3
[7] = test system: Streptococcus pneumoniae; experiment: Antibacterial activity against Streptococcus pneumoniae ATCC 49619 assessed as reduction in bacterial growth incubated for 24 hrs by broth microdilution assay; type: functional; outline: as §3
[8] = test system: Staphylococcus epidermidis; experiment: Antibacterial activity against Staphylococcus epidermidis ATCC 12228 assessed as reduction in bacterial growth incubated for 24 hrs by broth microdilution assay; type: functional; outline: as §3
[9] = test system: Staphylococcus aureus; experiment: Antibacterial activity against Staphylococcus aureus ATCC 6538 assessed as reduction in bacterial growth incubated for 24 hrs by broth microdilution assay; type: functional; outline: as §3
[10] = test system: Bacillus subtilis; experiment: Antibacterial activity against Bacillus subtilis ATCC 6633 assessed as reduction in bacterial growth incubated for 24 hrs by broth microdilution assay; type: functional; outline: as §3
[11] = test system: Micrococcus luteus; experiment: Antibacterial activity against Micrococcus luteus ATCC 10240 assessed as reduction in bacterial growth incubated for 24 hrs by broth microdilution assay; type: functional; outline: as §3
[12] = test system: Bacillus cereus; experiment: Antibacterial activity against Bacillus cereus ATCC 10876 assessed as reduction in bacterial growth incubated for 24 hrs by broth microdilution assay; type: functional; outline: as §3
[13] = test system: Streptococcus mutans; experiment: Antibacterial activity against Streptococcus mutans ATCC 25175 assessed as reduction in bacterial growth incubated for 24 hrs by broth microdilution assay; type: functional; outline: as §3
[14] = test system: Escherichia coli; experiment: Antibacterial activity against Escherichia coli ATCC 25922 assessed as reduction in bacterial growth incubated for 24 hrs by broth microdilution assay; type: functional; outline: as §3
[15] = test system: Proteus mirabilis; experiment: Antibacterial activity against Proteus mirabilis ATCC […] assessed as reduction in bacterial growth incubated for 24 hrs by broth microdilution assay; type: functional; outline: as §3
[16] = test system: Candida albicans; experiment: Antifungal activity against Candida albicans ATCC 2091 assessed as reduction in fungal growth incubated for 48 hrs by broth microdilution assay; type: functional; outline: as §2
[17] = test system: Klebsiella pneumoniae; experiment: Antibacterial activity against Klebsiella pneumoniae ATCC 13883 assessed as reduction in bacterial growth incubated for 24 hrs by broth microdilution assay; type: functional; outline: as §3
[18] = test system: Candida albicans; experiment: Antifungal activity against Candida albicans ATCC […] assessed as reduction in fungal growth incubated for 48 hrs by broth microdilution assay; type: functional; outline: as §2
[19] = test system: Pseudomonas aeruginosa; experiment: Antibacterial activity against Pseudomonas aeruginosa ATCC 9027 assessed as reduction in bacterial growth incubated for 24 hrs by broth microdilution assay; type: functional; outline: as §3
[20] = test system: NHDF; experiment: Cytotoxicity against human NHDF cells assessed as reduction in cell viability incubated for 72 hrs by MTT assay; type: cell-based
[21] = test system: B16-F10; experiment: Cytotoxicity against mouse B16-F10 cells assessed as reduction in cell viability incubated for 72 hrs by MTT assay; type: cell-based; conditions: B16-F10, 72 h

Work on `N/C(=N\NC(=S)N1CCCCC1)c1cc(Sc2ccccc2)ccn1` yielded an MIC [1] of 12.5 µg/mL (≈ 33.6 µM) and an MIC [2] of 12.5 µg/mL (≈ 33.6 µM).
Work on `N/C(=N\NC(=S)N1CCCCC1)c1cc(N2CCCC2)ccn1` yielded an MIC [1] of 6.25 µg/mL (≈ 18.8 µM) and an MIC [2] of 6.25 µg/mL (≈ 18.8 µM).
`N/C(=N\NC(=S)N1CCCC1)c1cc(N2CCOCC2)ccn1` was tested, and the MIC [1] was 6.25 µg/mL (≈ 18.7 µM) and the MIC [2] was 6.25 µg/mL (≈ 18.7 µM).
`N/C(=N\NC(=S)N1CCN(c2ccccc2)CC1)c1cc(N2CCOCC2)ccn1` showed an MIC [1] of 6.25 µg/mL (≈ 14.7 µM) and an MIC [2] of 6.25 µg/mL (≈ 14.7 µM).
With `N/C(=N\NC(=S)N1CCN(c2ccccc2)CC1)c1cc(Sc2ccccc2)ccn1` the MIC [1] was 25 µg/mL (≈ 55.7 µM) and the MIC [2] was 25 µg/mL (≈ 55.7 µM).
`NC(=O)c1cnccn1` [PYRAZINAMIDE] was tested, and the MIC [1] was 25 µg/mL (≈ 203 µM) and the MIC [2] was greater than 400 µg/mL.
Compound `N/C(=N\NC(=S)N1CCCCC1)c1cc(N2CCOCC2)ccn1` has an MIC [1] of 6.25 µg/mL (≈ 17.9 µM) and an MIC [2] of 6.25 µg/mL (≈ 17.9 µM).
Work on `OC(Cn1cncn1)(Cn1cncn1)c1ccc(F)cc1F` [FLUCONAZOLE] yielded an MIC [3] of 1.95 µg/mL (≈ 6.37 µM).
`N/C(=N\NC(=S)N1CCN(c2ccccc2)CC1)c1cc(N2CCN(c3ccccc3)CC2)ccn1` showed an MIC [1] of 25 µg/mL (≈ 49.9 µM) and an MIC [2] of 25 µg/mL (≈ 49.9 µM).
`N/C(=N\NC(=S)N1CCCCC1)c1cc(N2CCN(c3ccccc3)CC2)ccn1` gave an MIC [1] of 25 µg/mL (≈ 59 µM) and an MIC [2] of 25 µg/mL (≈ 59 µM).
`N/C(=N\NC(=S)N1CCN(c2ccccc2)CC1)c1cc(N2CCCC2)ccn1` gave an MIC [1] of 6.25 µg/mL (≈ 15.3 µM) and an MIC [2] of 6.25 µg/mL (≈ 15.3 µM).
In the case of `N/C(=N\NC(=S)N1CCCC1)c1cc(Sc2ccccc2)ccn1`, the MIC [1] is reported as 6.25 µg/mL (≈ 17.5 µM) and the MIC [2] is reported as 6.25 µg/mL (≈ 17.5 µM).
For `CN[C@H](CC(C)C)C(=O)N[C@H]1C(=O)N[C@@H](CC(N)=O)C(=O)N[C@H]2C(=O)N[C@H]3C(=O)N[C@H](C(=O)N[C@H](C(=O)O)c4cc(O)cc(O)c4-c4cc3ccc4O)[C@H](O)c3ccc(c(Cl)c3)Oc3cc2cc(c3O[C@@H]2O[C@H](CO)[C@@H](O)[C@H](O)[C@H]2O[C@H]2C[C@](C)(N)[C@H](O)[C@H](C)O2)Oc2ccc(cc2Cl)[C@H]1O` [VANCOMYCIN], the MIC [4] was 0.98 µg/mL (≈ 0.676 µM), the MIC [5] was 0.24 µg/mL (≈ 0.166 µM) and the MIC [6] was 0.49 µg/mL (≈ 0.338 µM). The MIC [7] was 0.24 µg/mL (≈ 0.166 µM), the MIC [8] was 0.98 µg/mL (≈ 0.676 µM) and the MIC [9] was 0.49 µg/mL (≈ 0.338 µM). It also gave an MIC [10] of 0.24 µg/mL (≈ 0.166 µM), an MIC [11] of 0.12 µg/mL (≈ 0.0828 µM) and an MIC [12] of 0.98 µg/mL (≈ 0.676 µM). It also gave an MIC [13] of 0.98 µg/mL (≈ 0.676 µM).
Compound `N/C(=N\NC(=S)N1CCCC1)c1cc(N2CCCC2)ccn1` has an MIC [1] of 6.25 µg/mL (≈ 19.6 µM) and an MIC [2] of 6.25 µg/mL (≈ 19.6 µM).
`N/C(=N\NC(=S)N1CCOCC1)c1cc(N2CCOCC2)ccn1` gave an MIC [3] of 31.3 µg/mL (≈ 89.3 µM), an MIC [4] of 15.6 µg/mL (≈ 44.5 µM) and an MIC [14] greater than 1000 µg/mL. For the same compound, the MIC [15] was greater than 1000 µg/mL, the MIC [1] was 3.1 µg/mL (≈ 8.85 µM) and the MIC [16] was 31.3 µg/mL (≈ 89.3 µM). The MIC [2] was 3.1 µg/mL (≈ 8.85 µM), the MIC [5] was 1000 µg/mL (≈ 2850 µM) and the MIC [6] was 15.6 µg/mL (≈ 44.5 µM). The MIC [17] was 31.3 µg/mL (≈ 89.3 µM), the MIC [18] was 31.3 µg/mL (≈ 89.3 µM) and the MIC [7] was greater than 1000 µg/mL. It also gave an MIC [8] of 15.6 µg/mL (≈ 44.5 µM), an MIC [9] of 15.6 µg/mL (≈ 44.5 µM) and an MIC [10] of 31.3 µg/mL (≈ 89.3 µM). The MIC [19] was greater than 1000 µg/mL, the MIC [11] was 7.8 µg/mL (≈ 22.3 µM) and the MIC [12] was 31.3 µg/mL (≈ 89.3 µM). The IC50 [20] was “Not Active”, the IC50 [21] was 17.8 µg/mL (≈ 50.9 µM) and the MIC [13] was 1000 µg/mL (≈ 2850 µM).
`N/C(=N\NC(=S)N1CCN(c2ccccc2)CC1)c1cc(Oc2ccccc2)ccn1` was tested, and the MIC [1] was 25 µg/mL (≈ 57.8 µM) and the MIC [2] was 25 µg/mL (≈ 57.8 µM).
For `N/C(=N\NC(=S)N1CCCC1)c1cc(N2CCN(c3ccccc3)CC2)ccn1`, the MIC [1] was 12.5 µg/mL (≈ 30.5 µM) and the MIC [2] was 12.5 µg/mL (≈ 30.5 µM).
`O=C(O)c1cn(C2CC2)c2cc(N3CCNCC3)c(F)cc2c1=O` [CIPROFLOXACIN] was tested, and the MIC [4] was 0.49 µg/mL (≈ 1.48 µM), the MIC [15] was 0.03 µg/mL (≈ 0.0905 µM) and the MIC [6] was 0.24 µg/mL (≈ 0.724 µM). It also gave an MIC [17] of 0.12 µg/mL (≈ 0.362 µM), an MIC [8] of 0.49 µg/mL (≈ 1.48 µM) and an MIC [9] of 0.24 µg/mL (≈ 0.724 µM). The MIC [10] was 0.03 µg/mL (≈ 0.0905 µM), the MIC [11] was 0.98 µg/mL (≈ 2.96 µM) and the MIC [12] was 0.12 µg/mL (≈ 0.362 µM).
With `N/C(=N\NC(=S)N1CCOCC1)c1cc(N2CCN(c3ccccc3)CC2)ccn1` the MIC [1] was 6.25 µg/mL (≈ 14.7 µM) and the MIC [2] was 6.25 µg/mL (≈ 14.7 µM).
Compound `NNC(=O)c1ccncc1` [ISONIAZID] has an MIC [1] of 3.1 µg/mL (≈ 22.6 µM) and an MIC [2] of 12.5 µg/mL (≈ 91.1 µM).
`N/C(=N\NC(=S)N1CCCCC1)c1cc(Oc2ccccc2)ccn1` showed an MIC [1] of 12.5 µg/mL (≈ 35.2 µM) and an MIC [2] of 12.5 µg/mL (≈ 35.2 µM).
